Consider 30 compounds from ChEMBL document CHEMBL3872226, “Evaluation of selected 3D virtual screening tools for the prospective identification of peroxisome proliferator-activated receptor (PPAR) γ partial agonists” (Eur J Med Chem, 2016).

Assay [1] deals with T1, Peroxisome proliferator-activated receptor gamma (Homo sapiens) (UniProt P37231).
T1 sequence (whole entry): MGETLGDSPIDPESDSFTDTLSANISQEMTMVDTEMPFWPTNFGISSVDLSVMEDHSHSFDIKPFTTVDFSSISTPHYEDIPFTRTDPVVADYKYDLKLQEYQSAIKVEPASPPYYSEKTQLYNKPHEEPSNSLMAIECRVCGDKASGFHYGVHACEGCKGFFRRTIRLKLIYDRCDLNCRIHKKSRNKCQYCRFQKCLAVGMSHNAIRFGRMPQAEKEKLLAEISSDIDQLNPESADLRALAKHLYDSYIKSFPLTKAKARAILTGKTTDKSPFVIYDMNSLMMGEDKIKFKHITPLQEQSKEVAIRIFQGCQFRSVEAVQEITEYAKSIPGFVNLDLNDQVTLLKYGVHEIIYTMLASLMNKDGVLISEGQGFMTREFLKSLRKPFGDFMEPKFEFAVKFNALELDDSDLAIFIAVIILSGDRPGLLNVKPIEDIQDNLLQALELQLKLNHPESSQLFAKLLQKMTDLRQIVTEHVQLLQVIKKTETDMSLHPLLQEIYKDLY
The assay is described as follows: Displacement of Fluoromone from GST-tagged recombinant human PPARgamma ligand binding domain at 10 uM by LanthaScreen TR-FRET assay relative to pioglitazone. In a few lines:
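Recombinant GST-tagged PPARγ LBD incubated with terbium-labelled anti-GST antibody and fluorescein-labelled pan-PPAR agonist Fluoromone (5 nM), triplicates; DMSO negative control, pioglitazone and telmisartan positive controls. TR-FRET read as 520/495 nm emission ratio; compound autofluorescence subtracted as blank. Displacement expressed relative to pioglitazone.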
On the technique in general: In TR-FRET formats the signal depends on donor and acceptor labels being close together.

In assay [2] the target is T2, Peroxisome proliferator-activated receptor gamma (Homo sapiens, UniProt P37231).
T2 sequence (P37231 whole entry): T1 sequence (whole entry)
Kind of assay: Displacement of Fluoromone from GST-tagged recombinant human PPARgamma ligand binding domain by LanthaScreen TR-FRET assay.

The target in assay [3] is T1, Peroxisome proliferator-activated receptor gamma (Homo sapiens). Kind of assay: Transactivation of GAL4-fused human PPARgamma ligand binding domain expressed in African green monkey COS7 cells at 10 uM after 42 hrs by dual luciferase reporter gene assay relative to pioglitazone. Type of assay: cell-based. The conditions noted are these: COS-7. In a few lines: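 COS-7 cells seeded at 10^4 cells/well in DMEM with 10% FCS, grown 24 h at 37 °C, 5% CO2. Transiently transfected in serum- and antibiotic-free medium with pGal5-TK-Luc (30 ng), pGal4-PPARγ-LBD (3 ng) and pRenilla-CMV (1 ng). Compounds or DMSO vehicle added after 4 h, triplicates; dual-luciferase read after 42 h. Activation relative to pioglitazone.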

Assay [4] addresses T2, Peroxisome proliferator-activated receptor gamma. Kind of assay: Transactivation of GAL4-fused human PPARgamma ligand binding domain expressed in African green monkey COS7 cells after 42 hrs by dual luciferase reporter gene assay. The format is cell-based, COS-7. A general note: A reporter such as luciferase makes a cellular process visible.

Broadly, the inhibition is how much of the control response was suppressed. As to `O=S(=O)(Nc1ccc(Oc2ccc(OC(F)(F)F)cc2)cc1)c1cc(Cl)c(Cl)cc1Cl`, the inhibition in assay [1] turned out to be 45%.
The term EC50 denotes the concentration at which the effect is half-maximal. Take `CSc1nc(Sc2nnc(-c3cc(C(F)(F)F)cc(C(F)(F)F)c3)[nH]2)cc(Sc2nnc(-c3cc(C(F)(F)F)cc(C(F)(F)F)c3)[nH]2)n1`: in assay [1], the inhibition was 76%. Besides, the EC50 in assay [2] turned out to be 5.4 µM.
`O=c1n(Cc2ccc(Cl)cc2Cl)c2ccccc2n1Cc1ccc(Cl)cc1Cl` had an Activity in assay [3] of 9.1%.
`Cn1ccnc1SCc1nccn1Cc1ccc(Cl)cc1`: the Activity in assay [3] turned out to be 8.1%.
With `Oc1c(O)c(CN2CCCCC2)c2ccccc2c1CN1CCCCC1`, the Activity in assay [3] is 2.7%.
`Cc1ccc(S(=O)(=O)Nc2ccc(Oc3cccnc3)nc2)cc1` returned an Activity in assay [3] of 6%.
On to `COc1cc2c(cc1OC)C(/C=C1\SC(C(=O)c3cccs3)=NN1c1ccc(C)cc1)=NCC2`, for which the inhibition in assay [1] amounted to 42%.
In the case of `CC(C)(CC(=O)O)CC(=O)N1CCCN(c2nccc(C(F)(F)F)n2)CC1`, the Activity in assay [3] was found to be 9.8%.
Same read-out and setting: in the case of `Cc1cc(Oc2nc(NCCSC(C)(C)C)nc(Oc3cc(C)c(Cl)c(C)c3)n2)cc(C)c1Cl` it was 9%.
For the compound `O=C(CN1c2ccccc2Sc2ccccc21)NNC(=S)NCc1ccccc1`, the EC50 was 21.7 µM in assay [4] and 2.8 µM in assay [2]. Besides, the inhibition in assay [1] came out at 86%. The Activity in assay [3] was determined as 41.9%.
`O=C(CSc1nnc(SCC(=O)NCCSCc2ccco2)s1)NCCSCc1ccco1` yielded an Activity in assay [3] of 12.3%.
Still for that read-out and setting: in the case of `COc1nc(-c2ccc(OCc3ccccc3)cc2OCc2ccc(F)cc2)cc(-c2ccc(C)cc2)c1C#N` it was 9.5%.
On to `O=S(=O)(c1ccc(Cl)cc1)c1cnn(S(=O)(=O)c2ccc(Cl)cc2Cl)c1-c1ccc(Cl)cc1`, for which the inhibition in assay [1] came out at 80%. Further, the EC50 in assay [2] is 2.1 µM.
In assay [3], `Cc1ccc(S(=O)(=O)n2nc(C)c(Sc3nccn3C)c2C)cc1` returned an Activity of 10.1%.
As to `N#CC(/N=C/c1cc(Cl)cc(Cl)c1O)=C(C#N)/N=C/c1cc(Cl)cc(Cl)c1O`, the inhibition in assay [1] came out at 46%.
On to `Cc1ccc(Sc2c(C(=O)O)cnc3c2c(C)nn3C)cc1`, for which, in assay [3], the Activity came out at 7%.
With `Cc1c(NS(=O)(=O)c2ccc(S(=O)(=O)c3ccccc3)s2)c(=O)n(-c2ccccc2)n1C`, the Activity in assay [3] worked out at 7.8%.
As to `Cc1noc(C)c1-c1nc(CS(=O)(=O)Cc2ccc(Cl)cc2)no1`, in assay [3], the Activity worked out at 12.8%.
`O=C(O)c1cn(C2CCCCC2)c2ccccc2c1=O` yielded an Activity in assay [3] of 12%.
Regarding `COc1ccc(-c2cn3cccc(OCc4ccc(Cl)c(Cl)c4)c3n2)cc1`, in assay [1], the inhibition turned out to be 60%. In assay [2], the EC50 came out at 3.1 µM.
Turning to `Cc1[nH]c2ccccc2c1SCc1nnc(SCc2ccccc2)n1C`, in assay [3], the Activity worked out at 9.8%.
On to `Cc1nc(CSc2nnc(-c3ccc(C(F)(F)F)cc3)n2Cc2ccco2)cs1`, for which, in assay [3], the Activity turned out to be 2.8%.
Take `Cc1nn(C)c(Cl)c1S(=O)(=O)Nc1ccc(Oc2ccc(F)cc2)cc1`: the Activity in assay [3] was determined as 3%.
With `O=S(=O)(Nc1cc(Cc2cc(NS(=O)(=O)c3ccccc3)cc(C(F)(F)F)c2)cc(C(F)(F)F)c1)c1ccccc1`, the EC50 turned out to be 3.4 µM in assay [4] and 0.6 µM in assay [2]. For the same compound, the inhibition in assay [1] was found to be 99%. This compound gave an Activity in assay [3] of 23.7%.
For the compound `Cc1noc(C)c1-c1noc(CSCc2ccc(Cl)cc2)n1`, the Activity in assay [3] worked out at 8.4%.
The compound `N#Cc1c(SCc2ccccc2)nc2c(c1/C=C\c1ccccc1)CCC2` registered an Activity in assay [3] of 14.4%.
`O=C(CSCc1ccc(Cl)c(Cl)c1)c1ccc(OCc2ccc([N+](=O)[O-])cc2)cc1` yielded an Activity in assay [3] of 11.1%.
On to `O=S(=O)(CS(=O)(=O)Oc1cc(Cl)cc(Cl)c1)Oc1cc(Cl)cc(Cl)c1`, for which, in assay [1], the inhibition is 48%.
For `CCCc1nc2c(C)cc(-c3nc4ccccc4n3C)cc2n1Cc1ccc(-c2ccccc2C(=O)O)cc1` [TELMISARTAN], the inhibition in assay [1] is 91%. Besides, in assay [2], the EC50 stood at 0.7 µM.
In assay [3], `COc1ccc(CCNc2ccc(C(F)(F)F)cc2/N=C/c2cc(Cl)cc(Cl)c2O)cc1OC` registered an Activity of 9.9%.
